Calls of active or inactive are those of the source.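 How the source made its calls, unless noted: active means viability at or below 10% of carrier control in both of two separate runs; inconclusive means viability at or below 10% in only one of the two runs; inactive means the rest.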
Columns and labels:
[1] = reducers of endogenous Her2 protein level, primary screen, SKBR3 breast tumor cells, AlphaScreen, ATP viability (AID 461;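 active means Her2 level under about 52% in both replicate screens, with viability over 70% of control, limit read from the data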;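 on Her2 level: lower value means less Her2 protein in the cells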;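 on viability: percent of carrier control wells set as 100% viability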); conditions: 18-24 h, measured here: SKBR3 viability, ATP luminescence, at 10 µM
[2] = biological target: Receptor tyrosine-protein kinase erbB-2 (Homo sapiens) (UniProt P04626); experiment: as above; conditions: 18-24 h, at 10 µM, stronger effect = lower value
[3] = SK-BR-3 cell growth inhibitors, pilot screen, 24 h, human (AID 572); conditions: SK-BR-3 viability, CellTiter-Glo luminescence, at 10 µM, stronger effect = lower value;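 further: compound exposure lasted between 18 and 24 h rather than exactly 24 h; 100% = carrier-treated control wells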
[4] = HUVEC growth inhibition – cell-based, human, primary screen (AID 575;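 active means viability at or below 30% in both replicate assays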;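 further: 100% = median of untreated cell wells with 0.1% DMSO on each plate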); conditions: HUVEC proliferation, CellTiter-Glo luminescence, 72 h; at 10 µM; stronger effect = lower value
In short: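 Test system: primary human umbilical vein endothelial cells; medium: endothelial basal medium with 2% FBS plus growth supplements; dosing: 10 µM compound only; times: 72 h treatment at 37 °C; signal: CTG luminescence; read-out: % viability relative to median vehicle-well signal on each plate; control set: vehicle and MePR control wells; plate: 384-well, collagen-coated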

[5] = growth inhibitors of H69AR lung tumor, primary screen, human, duplicate replicates (AID 580;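 active means viability at or under a set limit in both replicates, limit being median viability minus 3 SD, cut at about 48% in these data, passing the limit was not always enough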;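 further: 100% = mean luminescence of untreated wells and 0% = no signal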); conditions: H69AR lung tumor cells viability, ATP luminescence, 72 h; at 10 µM; stronger effect = lower value
[6] = reversal of MRP1-mediated doxorubicin resistance, pilot screen, H69AR cells, doxorubicin co-treatment (AID 601;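 active means viability loss from added drug above about 55%, and viability with drug at most 40%, in both replicates, limit read from the data, passing the limit was not always enough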); conditions: CellTiter-Glo, 72 h, at 10 µM; for differential viability (reversal): stronger effect = higher value
[7] = 384-well plate pilot, post-Golgi transport modulator project, inhibition of yeast transport mutant growth (AID 636; in the data active means inhibition above about 31%); conditions: absorbance 615 nm, about 18 h, stronger effect = higher value
[8] = growth suppression of yeast trafficking mutant, preliminary HTS, modulators of trafficking downstream of Golgi apparatus project, 1536-format plate, OD 615 nm (AID 637; in the data active means inhibition above about 30%); conditions: yeast transport mutant growth, absorbance 615 nm, 18 h; stronger effect = higher value
[9] = H69AR cells + 2 uM doxorubicin, measured here: viability with 2 uM doxorubicin, stronger effect = lower value
[10] = H69AR cells, compound alone cytotoxicity

Sequence of Receptor tyrosine-protein kinase erbB-2 (Homo sapiens) (P04626 whole entry, looked up): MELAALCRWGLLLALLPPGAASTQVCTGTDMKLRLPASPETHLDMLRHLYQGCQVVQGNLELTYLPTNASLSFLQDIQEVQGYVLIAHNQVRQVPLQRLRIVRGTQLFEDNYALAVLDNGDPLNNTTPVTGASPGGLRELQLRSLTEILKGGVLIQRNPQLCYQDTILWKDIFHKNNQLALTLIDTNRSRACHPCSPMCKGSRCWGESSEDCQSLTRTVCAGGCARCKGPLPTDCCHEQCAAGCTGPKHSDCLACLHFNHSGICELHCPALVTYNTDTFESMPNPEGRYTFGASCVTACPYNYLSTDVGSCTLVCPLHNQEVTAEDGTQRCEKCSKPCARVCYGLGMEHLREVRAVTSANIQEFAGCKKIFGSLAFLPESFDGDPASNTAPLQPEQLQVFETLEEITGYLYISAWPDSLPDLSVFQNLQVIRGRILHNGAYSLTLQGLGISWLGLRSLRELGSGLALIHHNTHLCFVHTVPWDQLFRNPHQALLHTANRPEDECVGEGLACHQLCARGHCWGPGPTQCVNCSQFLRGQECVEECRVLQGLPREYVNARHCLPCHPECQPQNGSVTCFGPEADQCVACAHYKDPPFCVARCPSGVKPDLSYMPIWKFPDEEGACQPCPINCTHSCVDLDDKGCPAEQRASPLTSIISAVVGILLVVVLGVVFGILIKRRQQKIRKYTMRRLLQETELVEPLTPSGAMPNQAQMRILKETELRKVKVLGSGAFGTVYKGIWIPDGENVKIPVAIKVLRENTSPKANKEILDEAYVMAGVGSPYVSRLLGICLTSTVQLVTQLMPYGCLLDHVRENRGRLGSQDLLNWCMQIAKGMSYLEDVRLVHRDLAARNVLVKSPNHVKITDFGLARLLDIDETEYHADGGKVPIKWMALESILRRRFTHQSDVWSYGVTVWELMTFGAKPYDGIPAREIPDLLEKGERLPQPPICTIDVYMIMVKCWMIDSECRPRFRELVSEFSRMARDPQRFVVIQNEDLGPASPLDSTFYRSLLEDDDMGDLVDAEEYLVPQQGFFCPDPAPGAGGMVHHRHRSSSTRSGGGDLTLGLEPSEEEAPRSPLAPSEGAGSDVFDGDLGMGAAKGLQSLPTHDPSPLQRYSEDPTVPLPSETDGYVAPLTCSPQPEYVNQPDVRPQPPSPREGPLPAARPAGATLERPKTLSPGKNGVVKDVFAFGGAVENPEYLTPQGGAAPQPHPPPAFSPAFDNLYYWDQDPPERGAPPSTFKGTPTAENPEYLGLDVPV

| Compound | viability [1] [%] | Her2 level [2] | viability [3] | viability [4] | viability [5] | differential viability (reversal) ([6]; H69AR cells + 2 uM doxorubicin) | viability [6, 9] [%] | viability [6, 10] [%] | inhibition [7] | inhibition [8] |
| --- | --- | --- | --- | --- | --- | --- | --- | --- | --- | --- |
| COc1c(Br)cc2c(C)c(C(=O)O)oc2c1Br | 104 | 102% (inactive) | 104% (inactive) | 84.2% (inactive) | 94.2% (inactive) | 4.95% (inactive) | 89.3 | 94.2 | 1.82% (inactive) | -4.59% (inactive) |
| COc1ccc(OC)c(C(=O)c2coc3ccc(O)c(CN4CCOCC4)c23)c1 | 95.5 | 78% (inactive) | 95.5% (inactive) | 97.8% (inactive) | 90.1% (inactive) | -4.02% (inactive) | 94.1 | 90.1 | -5.07% (inactive) | -8.73% (inactive) |
| Cc1onc(-c2ccccc2)c1C(N)=O | 91 | 93.5% (inactive) | 91% (inactive) | 97.7% (inactive) | 100% (inactive) | 13.8% (inactive) | 86.7 | 100 | -1.32% (inactive) | -4.35% (inactive) |
| O=C(Nc1cccc(NC(=O)c2cccnc2)c1)c1cccnc1 | 89 | 80% (inactive) | 89% (inactive) | 119% (inactive) | 86.7% (inactive) | -2.21% (inactive) | 88.9 | 86.7 | -5% (inactive) | 1.67% (inactive) |
| CCN(CC)CCN1C(=O)C(O)=C(C(=O)c2cccs2)C1c1ccccn1 (stereo not given) | 86 | 82% (inactive) | 86% (inactive) | 100% (inactive) | 98% (inactive) | 18.6% (inactive) | 79.5 | 98 | -4.86% (inactive) | -1.59% (inactive) |
| COC(=O)Nc1ccc(NC(C)=O)cc1 | 96 | 116% (inactive) | 96% (inactive) | 103% (inactive) | 91% (inactive) | 8.88% (inactive) | 82.1 | 91 | 5.84% (inactive) | -8.36% (inactive) |
| COC(=O)Nc1nnc(CCc2ccccc2)s1 | 115 | 97.5% (inactive) | 115% (inactive) | 97.2% (inactive) | 95.2% (inactive) | 14.9% (inactive) | 80.3 | 95.2 | -7.07% (inactive) | 9.52% (inactive) |
| CCOc1ccccc1C(=O)NC(C)c1ccc2c(c1)OCO2 (stereo not given) | 104 | 99% (inactive) | 104% (inactive) | 67.6% (inactive) | 23.5% (active) | -56.4% (inactive) | 80 | 23.5 | -6.89% (inactive) | -4.26% (inactive) |
| CCc1cc(=O)oc2cc(OC(C)=O)cc(OC(C)=O)c12 | 116 | 74% (inactive) | 116% (inactive) | 76.8% (inactive) | 95.1% (inactive) | -9.96% (inactive) | 105 | 95.1 | -7.37% (inactive) | -5.5% (inactive) |
| CCCCCC1CC(CC(=O)O)C(=O)O1 (stereo not given) | 100 | 96% (inactive) | 100% (inactive) | 82.5% (inactive) | 104% (inactive) | 7.44% (inactive) | 96.2 | 104 | -4.87% (inactive) | 7.67% (inactive) |
| CN(C)C(=O)c1ccc(COc2ccccc2Br)o1 | 110 | 84% (inactive) | 110% (inactive) | 88.5% (inactive) | 90.7% (inactive) | 13% (inactive) | 77.8 | 90.7 | -9.05% (inactive) | 0.48% (inactive) |
| COC(=O)c1ccc(C2NC(C(=O)O)CS2)cc1 (stereo not given) | 132 | 103% (inactive) | 132% (inactive) | 102% (inactive) | 89% (inactive) | -8.38% (inactive) | 97.3 | 89 | -0.79% (inactive) | 3.02% (inactive) |
| CN(Cc1ccccc1)C(=O)CNC(=O)Cn1cnc2ccccc2c1=O | 100 | 83% (inactive) | 100% (inactive) | 91.9% (inactive) | 100% (inactive) | 9.23% (inactive) | 90.8 | 100 | -3.11% (inactive) | -5.71% (inactive) |
| COc1cccc(-n2nnnc2SCC(=O)NCc2ccco2)c1 | 117 | 92.5% (inactive) | 117% (inactive) | 90.5% (inactive) | 83.2% (inactive) | 5.98% (inactive) | 77.2 | 83.2 | -4.8% (inactive) | 4.52% (inactive) |
| CCn1c(=O)c(=O)[nH]c2cc(C(=O)N3CCN(c4ccccc4F)CC3)ccc21 | 110 | 91.5% (inactive) | 110% (inactive) | 97.1% (inactive) | 98.9% (inactive) | 5.58% (inactive) | 93.3 | 98.9 | 0.14% (inactive) | -0.16% (inactive) |
| C=CCSC1=C(C#N)C(c2ccccc2)CC(=O)N1 (stereo not given) | 106 | 93.5% (inactive) | 106% (inactive) | 114% (inactive) | 104% (inactive) | 6.72% (inactive) | 97.4 | 104 | -1.87% (inactive) | -4.35% (inactive) |

| Compound | viability [1] [%] | Her2 level [2] | viability [3] | viability [4] | viability [5] | differential viability (reversal) ([6]; H69AR cells + 2 uM doxorubicin) | viability [6, 9] [%] | viability [6, 10] [%] | inhibition [7] | inhibition [8] |
| --- | --- | --- | --- | --- | --- | --- | --- | --- | --- | --- |
| CC(C)C(NC(=O)OCc1ccccc1)C(=O)OCC(=O)NCc1ccco1 (stereo not given) | 100 | 108% (inactive) | 100% (inactive) | 86.2% (inactive) | 85.3% (inactive) | 7.68% (inactive) | 77.6 | 85.3 | -1.18% (inactive) | -11.3% (inactive) |
| CCCCS(=O)(=O)NC1=NCN(C2CCN(Cc3ccccc3)CC2)CN1 | 116 | 98.5% (inactive) | 116% (inactive) | 91.5% (inactive) | 111% (inactive) | 9.66% (inactive) | 101 | 111 | -2.7% (inactive) | -2.22% (inactive) |
| Cc1sc2c(c1C)CN(C1CC(C)(C)NC(C)(C)C1)CN2C(=O)c1ccco1 | 86.5 | 80.5% (inactive) | 86.5% (inactive) | 75.7% (inactive) | 83.7% (inactive) | 0.235% (inactive) | 83.4 | 83.7 | -7.33% (inactive) | 1.8% (inactive) |
| O=C1c2ccccc2C(O)(Cc2ccccc2)N1Cc1ccco1 (stereo not given) | 88.5 | 104% (inactive) | 88.5% (inactive) | 89% (inactive) | 95.7% (inactive) | 10.1% (inactive) | 85.6 | 95.7 | -2.37% (inactive) | -9.19% (inactive) |
| CN(C)c1ccc(-c2nn3c(-c4ccc(Cl)cc4Cl)nnc3s2)cc1 | 100 | 71% (inactive) | 100% (inactive) | 46.7% (inactive) | 15.1% (active) | -42.6% (inactive) | 57.7 | 15.1 | -6.08% (inactive) | 5.08% (inactive) |
| Cc1cc(Cl)c(S(=O)(=O)N2CCN(c3ccc(F)cc3)CC2)cc1OCC(N)=O | 82.5 | 100% (inactive) | 82.5% (inactive) | 97.1% (inactive) | 80.5% (inactive) | 1.14% (inactive) | 79.3 | 80.5 | -5.66% (inactive) | 8.85% (inactive) |
| COc1ccc(C2C(C(=O)NCCN3CCOCC3)c3ccccc3C(=O)N2C2CCCCC2)cc1 (stereo not given) | 88.5 | 71% (inactive) | 88.5% (inactive) | 64.3% (inactive) | 81.3% (inactive) | 2.12% (inactive) | 79.2 | 81.3 | -3.33% (inactive) | 0% (inactive) |
| O=C(O)c1cc2c(s1)CCCC2 | 88.5 | 93% (inactive) | 88.5% (inactive) | 104% (inactive) | 89.9% (inactive) | -1.15% (inactive) | 91.1 | 89.9 | -1.03% (inactive) | -7.83% (inactive) |
| O=C(Cn1nnc(-c2cccs2)n1)OC1CCCCC1 | 94.5 | 104% (inactive) | 94.5% (inactive) | 81.7% (inactive) | 110% (inactive) | 16.9% (inactive) | 93.3 | 110 | -4.93% (inactive) | -3.39% (inactive) |
| Cc1cccc(CCNC(=O)CCc2nc(-c3ccccc3F)no2)c1 | 91.5 | 104% (inactive) | 91.5% (inactive) | 89.1% (inactive) | 93.5% (inactive) | 9.82% (inactive) | 83.7 | 93.5 | -2.37% (inactive) | -5% (inactive) |
| CCOC(=O)C1=C(C)N=C2SCCC(=O)N2C1c1cc(Br)ccc1OC (stereo not given) | 94.5 | 91% (inactive) | 94.5% (inactive) | 107% (inactive) | 92% (inactive) | 1.69% (inactive) | 90.3 | 92 | -7.67% (inactive) | 0% (inactive) |
| CC(=O)OCC(=O)c1ccc2ccn(C(C)=O)c2c1 | 106 | 89% (inactive) | 106% (inactive) | 94.9% (inactive) | 90.5% (inactive) | -1.94% (inactive) | 92.5 | 90.5 | -5.33% (inactive) | 3.11% (inactive) |
| COC(=O)c1ccc(CSc2nc(-c3ccc(OC)cc3)nc3c2c(=O)n(C)c(=O)n3C)o1 | 100 | 74% (inactive) | 100% (inactive) | 85.8% (inactive) | 77.4% (inactive) | -11.5% (inactive) | 89 | 77.4 | -4.8% (inactive) | -3.11% (inactive) |
| CC(=O)c1cc(C#N)c(SCC(=O)OC(C)C)nc1C | 102 | 80.5% (inactive) | 102% (inactive) | 88% (inactive) | 61.2% (inactive) | 23.3% (inactive) | 37.9 | 61.2 | -7.03% (inactive) | 5.67% (inactive) |
| Cc1nc2ccccc2cc1O | 133 | 104% (inactive) | 133% (inactive) | 85.9% (inactive) | 92% (inactive) | -16.9% (inactive) | 109 | 92 | -6.05% (inactive) | 13.1% (inactive) |
| CSc1nnc(-c2nnc(SC)n2-c2ccccc2)n1-c1ccccc1 | 87 | 83.5% (inactive) | 87% (inactive) | 89.8% (inactive) | 98.3% (inactive) | 9.77% (inactive) | 88.6 | 98.3 | -5.73% (inactive) | 6.77% (inactive) |
